Reference: ChEMBL document CHEMBL4052618, “Design, synthesis, SAR discussion, in vitro and in vivo evaluation of novel selective EGFR modulator to inhibit L858R/T790M double mutants” (Eur J Med Chem, 2017)

How the values were obtained:
[1] = molecular target: Epidermal growth factor receptor (Homo sapiens, UniProt P00533, L858R/T790M); experiment: Inhibition of human recombinant cytoplasmic GST-tagged EGFR T790M/L858R double mutant (668 to 1210 residues) expressed in baculovirus using TK-substrate-biotin preincubated for 15 mins followed by substrate addition measured after 60 mins by FRET-based Z'-Lyte assay
[2] = test system: A-431; experiment: Antiproliferative activity against human A431 cells harboring wild-type EGFR; assay type: functional, cell-based
[3] = test system: HCC827; experiment: Antiproliferative activity against human HCC827 cells harboring EGFR E746-A750 deletion mutant; assay type: functional, cell-based
[4] = Half life in mouse liver microsomes; assay type: ADME, microsome
[5] = Intrinsic clearance in dog liver microsomes; assay type: ADME, Canis lupus familiaris, microsome; conditions: read-out: CLH
[6] = AUC (0 to 24 hrs) in Sprague-Dawley rat at 10 mg/kg, po administered via gavage by LC-MS/MS analysis; assay type: ADME, organism-based; parameters: time < 24 hr, dose 10 mg/kg, route oral; conditions: in vivo
[7] = Clearance in Sprague-Dawley rat at 1 mg/kg, iv after 24 hrs by LC-MS/MS analysis; assay type: ADME, organism-based; conditions: in vivo
Procedure, shortened: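 Male Sprague-Dawley rats (200-240 g) received 1 mg/kg by tail-vein injection in 2% DMSO, 20% PEG400 and 78% buffered saline, or 10 mg/kg by oral gavage in 0.5% methylcellulose. Orbital sinus blood was drawn into heparinized tubes at 2, 5, 15 and 30 min and at 1, 2, 4, 8, 12 and 24 h, then centrifuged. Plasma was measured by LC/MS/MS in SRM mode, with non-compartmental analysis.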

[8] = test system: NCI-H1975; experiment: In vivo anti tumor activity against human NCI-H1975 cells xenografted in nude C.B-17 SCID mouse model assessed as tumor volume at 10 mg/kg, ig for 18 days measured twice a week (reference value: 948.05 mm3); assay type: functional
[9] = test system: NCI-H1975; experiment: In vivo anti tumor activity against human NCI-H1975 cells xenografted in nude C.B-17 SCID mouse model assessed as tumor volume at 20 mg/kg, ig for 18 days measured twice a week (reference value: 948.05 mm3); assay type: functional
[10] = test system: NCI-H1975; experiment: In vivo anti tumor activity against human NCI-H1975 cells xenografted in nude C.B-17 SCID mouse model assessed as relative tumor volume at 5 mg/kg, ig for 18 days measured twice a week relative to control; assay type: functional
Procedure, shortened: (§1)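 C.B-17 SCID mice received s.c. inoculation of 5 × 10^6 H1975 cells. At 100-150 mm3 they were randomized (n = 9 per group) and dosed intragastrically once daily for 18 days, with PBS as the control. Tumors were measured by caliper twice weekly, with V = length × width²/2. RTV = V/V0, and T/C% = treated mean RTV / control mean RTV × 100.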

[11] = test system: NCI-H1975; experiment: In vivo anti tumor activity against human NCI-H1975 cells xenografted in nude C.B-17 SCID mouse model assessed as relative tumor volume at 10 mg/kg, ig for 18 days measured twice a week relative to control; assay type: functional; procedure, shortened: as §1
[12] = test system: NCI-H1975; experiment: In vivo anti tumor activity against human NCI-H1975 cells xenografted in nude C.B-17 SCID mouse model assessed as relative tumor volume at 20 mg/kg, ig for 18 days measured twice a week relative to control; assay type: functional; procedure, shortened: as §1
[13] = test system: NCI-H1975; experiment: In vivo anti tumor activity against human NCI-H1975 cells xenografted in nude C.B-17 SCID mouse model assessed as tumor growth inhibition at 5 mg/kg, ig for 18 days measured twice a week relative to control; assay type: functional; conditions: NCI-H1975, po, 432 h, read-out: TGI
Procedure, shortened: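 H1975 s.c. xenografts (5 × 10^6 cells) were grown in C.B-17 SCID mice and randomized at 100-150 mm3 (n = 9). Mice were dosed intragastrically once daily for 18 days against a PBS control. TGI% = (TWcontrol − TWtreatment)/TWcontrol × 100, where TW is the mean tumor weight on day 18.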

[14] = test system: Mus musculus; experiment: Toxicity in nude C.B-17 SCID mouse model xenografted with human NCI-H1975 cells assessed as loss of body weight at 5 to 20 mg/kg, ig for 18 days; assay type: organism-based; conditions: in vivo, po, 432 h
Procedure, shortened: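 H1975 xenografts were set up by subcutaneous inoculation of 5 × 10^6 cells into C.B-17 SCID mice. At a mean tumor volume of 100-150 mm3, mice were randomized into groups of n = 9. They were dosed intragastrically once daily for 18 days at 5, 10 or 20 mg/kg, given as 0.1 mL/10 g body weight. The control group received PBS, and tumors were caliper-measured twice weekly.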

[15] = molecular target: Tyrosine-protein kinase ABL1 (Homo sapiens) (UniProt P00519); experiment: Inhibition of ABL1 (unknown origin) at 1 uM relative to control
[16] = molecular target: ALK tyrosine kinase receptor (Homo sapiens) (UniProt Q9UM73); experiment: Inhibition of ALK (unknown origin) at 1 uM relative to control
[17] = molecular target: Tyrosine-protein kinase BTK (Homo sapiens) (UniProt Q06187); experiment: Inhibition of BTK (unknown origin) at 1 uM relative to control
[18] = molecular target: Calcium/calmodulin-dependent protein kinase type II subunit beta (Homo sapiens) (UniProt Q13554); experiment: Inhibition of CAMK2B (unknown origin) at 1 uM relative to control
[19] = molecular target: Cyclin-dependent kinase 1/cyclin B1 (Homo sapiens) (UniProt P06493+P14635); experiment: Inhibition of CDK1/cyclin B (unknown origin) at 1 uM relative to control; assay type: protein-complex assay
[20] = molecular target: Receptor-type tyrosine-protein kinase FLT3 (Homo sapiens) (UniProt P36888); experiment: Inhibition of FLT3 (unknown origin) at 1 uM relative to control
[21] = molecular target: Inhibitor of nuclear factor kappa-B kinase subunit beta (Homo sapiens) (UniProt O14920); experiment: Inhibition of IKBKB (unknown origin) at 1 uM relative to control
[22] = molecular target: Tyrosine-protein kinase JAK2 (Homo sapiens) (UniProt O60674); experiment: Inhibition of JAK2 (unknown origin) at 1 uM relative to control
[23] = molecular target: Tyrosine-protein kinase Lyn (Homo sapiens) (UniProt P07948); experiment: Inhibition of LYN-B (unknown origin) at 1 uM relative to control
[24] = molecular target: Mitogen-activated protein kinase 1 (Homo sapiens) (UniProt P28482); experiment: Inhibition of MAPK1 (unknown origin) at 1 uM relative to control
[25] = molecular target: Hepatocyte growth factor receptor (Homo sapiens) (UniProt P08581); experiment: Inhibition of MET (cMet) (unknown origin) at 1 uM relative to control
[26] = molecular target: Serine/threonine-protein kinase Nek2 (Homo sapiens) (UniProt P51955); experiment: Inhibition of NEK2 (unknown origin) at 1 uM relative to control
[27] = molecular target: Rho-associated protein kinase 2 (Homo sapiens) (UniProt O75116); experiment: Inhibition of ROCK2 (unknown origin) at 1 uM relative to control
[28] = molecular target: Ribosomal protein S6 kinase beta-1 (Homo sapiens) (UniProt P23443); experiment: Inhibition of RPS6KB1 (unknown origin) at 1 uM relative to control
[29] = molecular target: MAP kinase-interacting serine/threonine-protein kinase 2 (Homo sapiens) (UniProt Q9HBH9); experiment: Inhibition of MKNK2 (unknown origin) at 1 uM relative to control

Sequence of Cyclin-dependent kinase 1/cyclin B1 (Homo sapiens) (P06493 whole entry, looked up): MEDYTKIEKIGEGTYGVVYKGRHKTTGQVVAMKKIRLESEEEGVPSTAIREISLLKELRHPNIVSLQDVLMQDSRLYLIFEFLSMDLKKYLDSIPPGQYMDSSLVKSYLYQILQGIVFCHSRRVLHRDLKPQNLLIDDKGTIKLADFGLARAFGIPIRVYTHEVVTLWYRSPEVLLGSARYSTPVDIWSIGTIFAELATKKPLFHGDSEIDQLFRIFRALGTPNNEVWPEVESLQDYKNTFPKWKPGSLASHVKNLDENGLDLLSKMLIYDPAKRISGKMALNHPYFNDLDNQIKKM
Sequence of Cyclin-dependent kinase 1/cyclin B1 (Homo sapiens) (P14635 whole entry, looked up): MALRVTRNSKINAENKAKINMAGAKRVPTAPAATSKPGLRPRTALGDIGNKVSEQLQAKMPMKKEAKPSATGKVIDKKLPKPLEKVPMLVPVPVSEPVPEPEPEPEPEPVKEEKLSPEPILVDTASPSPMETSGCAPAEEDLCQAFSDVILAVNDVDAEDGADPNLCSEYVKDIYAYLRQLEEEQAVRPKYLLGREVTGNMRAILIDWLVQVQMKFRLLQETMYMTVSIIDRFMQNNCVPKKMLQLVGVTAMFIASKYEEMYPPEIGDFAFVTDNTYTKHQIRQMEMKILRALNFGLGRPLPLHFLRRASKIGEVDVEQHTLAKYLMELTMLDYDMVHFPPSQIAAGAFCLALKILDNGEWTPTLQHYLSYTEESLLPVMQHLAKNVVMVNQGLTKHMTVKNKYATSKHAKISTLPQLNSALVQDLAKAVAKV
Sequence of Rho-associated protein kinase 2 (Homo sapiens) (O75116 whole entry, looked up): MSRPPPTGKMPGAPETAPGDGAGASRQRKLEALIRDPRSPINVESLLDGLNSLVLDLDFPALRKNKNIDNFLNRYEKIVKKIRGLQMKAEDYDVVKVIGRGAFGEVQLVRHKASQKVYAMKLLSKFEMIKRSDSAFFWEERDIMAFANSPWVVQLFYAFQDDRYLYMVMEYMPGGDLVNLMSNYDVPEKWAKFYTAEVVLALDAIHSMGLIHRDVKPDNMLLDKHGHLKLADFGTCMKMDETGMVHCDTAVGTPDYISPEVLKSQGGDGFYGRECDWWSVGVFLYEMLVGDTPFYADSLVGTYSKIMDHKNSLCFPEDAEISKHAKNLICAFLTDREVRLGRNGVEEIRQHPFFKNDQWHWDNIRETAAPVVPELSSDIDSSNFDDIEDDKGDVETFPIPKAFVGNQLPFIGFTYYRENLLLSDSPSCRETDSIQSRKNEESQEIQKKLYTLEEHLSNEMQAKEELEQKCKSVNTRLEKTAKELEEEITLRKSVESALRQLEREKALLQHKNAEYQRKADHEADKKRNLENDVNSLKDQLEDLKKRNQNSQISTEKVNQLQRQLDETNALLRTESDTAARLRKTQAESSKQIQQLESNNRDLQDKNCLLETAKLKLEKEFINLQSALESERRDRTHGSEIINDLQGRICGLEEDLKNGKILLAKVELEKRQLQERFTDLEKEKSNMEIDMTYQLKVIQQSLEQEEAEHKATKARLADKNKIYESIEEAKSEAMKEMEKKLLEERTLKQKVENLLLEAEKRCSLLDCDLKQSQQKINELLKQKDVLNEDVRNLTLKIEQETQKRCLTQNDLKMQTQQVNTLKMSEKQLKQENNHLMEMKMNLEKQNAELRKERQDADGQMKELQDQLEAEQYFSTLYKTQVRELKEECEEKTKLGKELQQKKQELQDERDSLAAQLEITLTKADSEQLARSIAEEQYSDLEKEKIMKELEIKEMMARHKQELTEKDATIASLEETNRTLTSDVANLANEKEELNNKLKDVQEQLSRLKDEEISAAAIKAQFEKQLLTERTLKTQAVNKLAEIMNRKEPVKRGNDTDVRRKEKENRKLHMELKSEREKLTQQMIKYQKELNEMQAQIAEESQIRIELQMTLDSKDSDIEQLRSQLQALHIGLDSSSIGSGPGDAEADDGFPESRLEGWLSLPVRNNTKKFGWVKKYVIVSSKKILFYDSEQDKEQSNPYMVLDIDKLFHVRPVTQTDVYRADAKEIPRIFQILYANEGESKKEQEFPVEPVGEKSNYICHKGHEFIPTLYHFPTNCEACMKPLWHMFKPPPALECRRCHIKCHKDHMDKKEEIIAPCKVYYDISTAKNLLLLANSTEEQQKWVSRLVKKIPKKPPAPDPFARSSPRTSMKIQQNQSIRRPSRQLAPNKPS
Sequence of Inhibitor of nuclear factor kappa-B kinase subunit beta (Homo sapiens) (O14920 whole entry): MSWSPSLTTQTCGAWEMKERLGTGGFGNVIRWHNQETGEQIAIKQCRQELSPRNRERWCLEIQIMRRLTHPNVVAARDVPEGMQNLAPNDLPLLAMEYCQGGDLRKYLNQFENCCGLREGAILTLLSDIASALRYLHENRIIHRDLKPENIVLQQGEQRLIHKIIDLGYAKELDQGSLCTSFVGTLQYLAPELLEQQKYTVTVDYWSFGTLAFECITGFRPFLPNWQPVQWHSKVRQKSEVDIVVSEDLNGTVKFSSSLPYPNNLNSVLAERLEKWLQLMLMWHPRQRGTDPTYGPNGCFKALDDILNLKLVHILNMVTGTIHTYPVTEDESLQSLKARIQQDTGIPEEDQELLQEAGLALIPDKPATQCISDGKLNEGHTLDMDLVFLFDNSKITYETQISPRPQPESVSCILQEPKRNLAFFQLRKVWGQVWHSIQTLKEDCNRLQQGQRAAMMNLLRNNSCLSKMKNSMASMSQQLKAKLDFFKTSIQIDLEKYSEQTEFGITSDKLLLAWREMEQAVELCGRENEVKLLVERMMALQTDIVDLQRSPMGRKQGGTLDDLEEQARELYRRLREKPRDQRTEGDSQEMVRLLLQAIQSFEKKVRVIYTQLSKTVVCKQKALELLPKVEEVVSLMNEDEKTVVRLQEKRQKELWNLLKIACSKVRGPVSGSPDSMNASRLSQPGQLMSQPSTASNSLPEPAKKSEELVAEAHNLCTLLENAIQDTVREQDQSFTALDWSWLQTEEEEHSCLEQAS
Sequence of Serine/threonine-protein kinase Nek2 (Homo sapiens) (P51955 whole entry): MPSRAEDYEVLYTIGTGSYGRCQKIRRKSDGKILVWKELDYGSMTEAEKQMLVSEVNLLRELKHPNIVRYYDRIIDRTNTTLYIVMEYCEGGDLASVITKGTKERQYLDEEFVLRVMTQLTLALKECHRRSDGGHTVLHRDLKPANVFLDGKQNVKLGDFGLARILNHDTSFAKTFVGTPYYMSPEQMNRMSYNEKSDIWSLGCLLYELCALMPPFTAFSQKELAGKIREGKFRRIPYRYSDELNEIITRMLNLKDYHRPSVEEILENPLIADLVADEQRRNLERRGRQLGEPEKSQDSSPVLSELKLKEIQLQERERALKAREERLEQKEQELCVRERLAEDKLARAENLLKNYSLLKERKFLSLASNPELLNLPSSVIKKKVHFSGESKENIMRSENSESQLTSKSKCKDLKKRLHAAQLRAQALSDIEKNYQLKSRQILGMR
Sequence of Calcium/calmodulin-dependent protein kinase type II subunit beta (Homo sapiens) (Q13554 whole entry): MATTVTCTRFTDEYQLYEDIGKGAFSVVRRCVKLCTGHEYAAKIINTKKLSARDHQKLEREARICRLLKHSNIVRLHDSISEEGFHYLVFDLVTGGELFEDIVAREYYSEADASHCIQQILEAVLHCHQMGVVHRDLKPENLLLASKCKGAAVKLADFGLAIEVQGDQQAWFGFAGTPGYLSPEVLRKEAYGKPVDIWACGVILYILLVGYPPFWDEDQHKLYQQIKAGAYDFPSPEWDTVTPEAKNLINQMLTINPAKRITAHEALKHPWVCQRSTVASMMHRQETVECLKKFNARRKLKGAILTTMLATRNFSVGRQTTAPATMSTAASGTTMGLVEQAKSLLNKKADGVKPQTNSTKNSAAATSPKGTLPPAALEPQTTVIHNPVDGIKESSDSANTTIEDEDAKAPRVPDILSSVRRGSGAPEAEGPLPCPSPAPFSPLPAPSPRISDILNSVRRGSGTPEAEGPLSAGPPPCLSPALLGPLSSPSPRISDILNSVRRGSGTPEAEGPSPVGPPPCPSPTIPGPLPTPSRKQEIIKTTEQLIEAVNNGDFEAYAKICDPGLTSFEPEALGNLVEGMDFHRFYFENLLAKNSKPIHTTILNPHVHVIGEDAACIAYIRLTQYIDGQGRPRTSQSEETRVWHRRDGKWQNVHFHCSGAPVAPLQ
Sequence of Mitogen-activated protein kinase 1 (Homo sapiens) (P28482 whole entry): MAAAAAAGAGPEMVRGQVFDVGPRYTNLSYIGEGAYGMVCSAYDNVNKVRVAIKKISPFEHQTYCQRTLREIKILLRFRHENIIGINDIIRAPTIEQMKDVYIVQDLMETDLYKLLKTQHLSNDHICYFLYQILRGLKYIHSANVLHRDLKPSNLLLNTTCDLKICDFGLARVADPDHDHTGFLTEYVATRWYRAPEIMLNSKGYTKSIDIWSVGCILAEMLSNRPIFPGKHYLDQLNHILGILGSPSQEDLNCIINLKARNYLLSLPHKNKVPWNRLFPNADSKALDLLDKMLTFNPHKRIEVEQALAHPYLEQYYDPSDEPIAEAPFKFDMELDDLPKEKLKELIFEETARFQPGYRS
Sequence of Tyrosine-protein kinase BTK (Homo sapiens) (Q06187 whole entry): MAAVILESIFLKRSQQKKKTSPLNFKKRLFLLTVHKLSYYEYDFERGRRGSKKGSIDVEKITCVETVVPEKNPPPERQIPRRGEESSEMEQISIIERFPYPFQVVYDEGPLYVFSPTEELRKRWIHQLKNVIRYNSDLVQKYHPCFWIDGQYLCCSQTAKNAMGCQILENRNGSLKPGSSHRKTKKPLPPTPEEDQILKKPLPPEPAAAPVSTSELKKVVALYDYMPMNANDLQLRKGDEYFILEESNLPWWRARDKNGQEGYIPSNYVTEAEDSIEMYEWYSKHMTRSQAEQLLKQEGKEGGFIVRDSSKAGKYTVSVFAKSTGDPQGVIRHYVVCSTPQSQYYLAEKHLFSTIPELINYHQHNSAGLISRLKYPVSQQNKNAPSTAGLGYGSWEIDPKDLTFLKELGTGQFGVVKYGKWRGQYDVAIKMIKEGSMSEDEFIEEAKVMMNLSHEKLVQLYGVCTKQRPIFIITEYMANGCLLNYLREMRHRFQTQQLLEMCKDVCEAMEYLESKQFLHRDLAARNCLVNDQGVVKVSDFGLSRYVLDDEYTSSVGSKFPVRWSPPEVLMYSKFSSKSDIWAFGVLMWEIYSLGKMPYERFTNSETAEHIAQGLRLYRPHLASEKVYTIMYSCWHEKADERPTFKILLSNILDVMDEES

**Q.** For `C=CC(=O)Nc1cc(Nc2nccc(-c3cn4c5c(cccc35)CCC4)n2)c(OC)cc1N(C)CCN(C)C`, which IC50 [1] is on record?
**A.** 2.6 to 2.9 nM

**Q.** What about the IC50 [2] of the same compound?
**A.** 870 nM

**Q.** What about the IC50 [3] of the same compound?
**A.** 109 nM

**Q.** And the half-life [4]?
**A.** 11.9 min

**Q.** And the CLint scaled [5]?
**A.** 63.4 mL/min/kg

**Q.** What about the AUC(0-t) at 24 h [6] of the same compound?
**A.** 995 ng·h/mL

**Q.** And the clearance [7]?
**A.** 86.2 mL/min/kg

**Q.** And the Activity [8]?
**A.** 239.33 mm3

**Q.** And the Activity [9]?
**A.** 113.52 mm3

**Q.** What about the T/C [10] of the same compound?
**A.** 56.4%

**Q.** And the T/C [11]?
**A.** 25.7%

**Q.** And the T/C [12]?
**A.** 12.1%

**Q.** What about the inhibition in vivo at 5 mg/kg [13] of the same compound?
**A.** 46.8%

**Q.** What about the Activity [14] of the same compound?
**A.** Non-Toxic

**Q.** What about the inhibition [15] of the same compound?
**A.** -2%

**Q.** And the inhibition [16]?
**A.** 84%

**Q.** What about the inhibition [17] of the same compound?
**A.** 48%

**Q.** And the inhibition [18]?
**A.** 14%

**Q.** And the inhibition [19]?
**A.** 5%

**Q.** And the inhibition [20]?
**A.** 56%

**Q.** What about the inhibition [21] of the same compound?
**A.** 0%

**Q.** And the inhibition [22]?
**A.** -6%

**Q.** And the inhibition [23]?
**A.** 15%

**Q.** What about the inhibition [24] of the same compound?
**A.** -3%

**Q.** What about the inhibition [25] of the same compound?
**A.** -2%

**Q.** And the inhibition [26]?
**A.** 7%

**Q.** What about the inhibition [27] of the same compound?
**A.** 0%

**Q.** And the inhibition [28]?
**A.** -10%

**Q.** And the inhibition [29]?
**A.** 117%
